Test results: ChEMBL document CHEMBL4622977, “A CNS-Targeting Prodrug Strategy for Nuclear Receptor Modulators” (J Med Chem, 2020)
Values belong to the compound of their own block, whether it stands above or below them. Activity calls are given as the source filed them. The calls are words filed in the database; no cut-off is given here.

Columns and labels:
[1] = mouse, in vivo, ip
[2] = Hepatotoxicity in C57BL/6 mouse assessed effect on Rarres2 gene expression at 9.14 umol/kg, ip administered once daily for 7 days by Trizol reagent based RT-qPCR analysis; details: in vivo, 168 h
Mus musculus [3] = assay: In vivo agonist activity at RAR in C57BL/6 mouse assessed upregulation of Adam10 gene expression in brain at 9.14 umol/kg, ip administered once daily for 7 days by Trizol reagent based RT-qPCR analysis; type: functional, organism-based
Outline: (§1)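 Male C57BL/6 mice (n=5) were dosed once daily for 7 days i.p. with parent drug at […], equimolar prodrug, or vehicle. The vehicle was 1:1:8 Kolliphor:NMP:water. Target gene expression was compared between groups per tissue by 2-tailed unpaired t test.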

[4] = AUC (0.5 to 6 hrs) in C57BL/6 mouse serum at 9.14 umol/kg, ip by LC-MS/MS analysis; type: ADME, organism-based; set-up: time upper 6 hr, dose 9.14 umol/kg, time lower 0.5 hr, route intraperitoneal; details: in vivo
Outline: (§2)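 Male wild-type C57BL/6 mice (8−10 weeks, n=3 per time point) received parent drug or equimolar prodrug at […] i.p. in DMSO. Brain and serum were collected at 0.5, 2 and 6 h. Parent acid was quantified by LC-MS/MS against vehicle-tissue standard curves with d₆-sobetirome internal standard. AUC0.5–6 h was computed from the time course; mean ± SEM.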

in vivo = details: C57BL/6, mouse, brain/serum, ip, 9.14 umol/kg
[5] = AUC (0.5 to 6 hrs) in C57BL/6 mouse brain assessed as GW3965 level at 9.14 umol/kg, ip by LC-MS/MS analysis; type: ADME, organism-based; set-up: dose 9.14 umol/kg, time 0.5-6 hr, route intraperitoneal; details: in vivo, BLD = below limit of detection
Outline: as §2

[6] = AUC (0.5 to 6 hrs) in C57BL/6 mouse serum assessed as GW3965 level at 9.14 umol/kg, ip by LC-MS/MS analysis; type: ADME, organism-based; set-up: time 0.5-6 hr, dose 9.14 umol/kg, route intraperitoneal; details: in vivo
Outline: as §2

[7] = Prodrug conversion in C57BL/6 mouse brain assessed as GW3965 level at 9.14 umol/kg, ip measured after 1 hr in presence of FAAH inhibitor PF-3845 by LC-MS/MS analysis; type: ADME, organism-based; details: in vivo
Outline: (§3)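 Male C57BL/6 mice (n=3) received PF-3845 at 1 mg/kg i.p., then prodrug at […] i.p. 1 h later; comparators received prodrug alone. Vehicle was DMSO. Whole brain was taken 1 h after prodrug and homogenized in water with d₆-sobetirome internal standard. It was extracted with EtOAc/MeCN and parent acid was measured by LC-MS/MS; mean ± SEM, 2-tailed unpaired t test.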

[8] = Renal toxicity in C57BL/6 mouse assessed effect on Fasn gene expression in kidney at 9.14 umol/kg, ip administered once daily for 7 days by Trizol reagent based RT-qPCR analysis; type: organism-based; details: in vivo, 168 h
Outline: as §1

Mus musculus [9] = assay: In vivo agonist activity at PPAR in C57BL/6 mouse assessed upregulation of Pgc1-alpha gene expression at 9.14 umol/kg, ip administered once daily for 7 days by Trizol reagent based RT-qPCR analysis; type: functional, organism-based
Outline: as §1

[10] = AUC (0.5 to 6 hrs) in C57BL/6 mouse serum assessed as tesaglitazar level at 9.14 umol/kg, ip by LC-MS/MS analysis; type: ADME, organism-based; set-up: time lower 0.5 hr, dose 9.14 umol/kg, time upper 6 hr, route intraperitoneal; details: in vivo
Outline: as §2

[11] = Brain to serum concentration ratio, Kp of the compound in C57BL/6 mouse assessed as tesaglitazar level at 9.14 umol/kg, ip by LC-MS/MS analysis; type: ADME, organism-based
Outline: (§4)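 Brain-to-serum ratio Kp was calculated from brain and serum parent-drug AUC0.5–6 h (ng/g*h). These AUCs came from male C57BL/6 mice (n=3 per time point) given parent drug or equimolar prodrug at […] i.p. in DMSO, sampled at 0.5, 2 and 6 h. Parent acid was quantified by LC-MS/MS with d₆-sobetirome internal standard.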

[12] = AUC (0.5 to 6 hrs) in C57BL/6 mouse brain assessed as tesaglitazar level at 9.14 umol/kg, ip by LC-MS/MS analysis; type: ADME, organism-based; set-up: time upper 6 hr, dose 9.14 umol/kg, time lower 0.5 hr, route intraperitoneal; details: in vivo
Outline: as §2

[13] = Prodrug conversion in C57BL/6 mouse brain assessed as tesaglitazar level at 9.14 umol/kg, ip measured after 1 hr in presence of FAAH inhibitor PF-3845 by LC-MS/MS analysis; type: ADME, organism-based; details: in vivo
Outline: as §3

[14] = AUC (0.5 to 6 hrs) in C57BL/6 mouse brain assessed as GW501516 level at 9.14 umol/kg, ip by LC-MS/MS analysis; type: ADME, organism-based; set-up: time 0.5-6 hr, dose 9.14 umol/kg, route intraperitoneal; details: in vivo
Outline: as §2

[15] = Brain to serum concentration ratio, Kp of the compound in C57BL/6 mouse assessed as GW501516 level at 9.14 umol/kg, ip by LC-MS/MS analysis; type: ADME, organism-based
Outline: as §4

[16] = Prodrug conversion in C57BL/6 mouse brain assessed as GW501516 level at 9.14 umol/kg, ip measured after 1 hr in presence of FAAH inhibitor PF-3845 by LC-MS/MS analysis; type: ADME, organism-based; details: in vivo
Outline: as §3

[17] = AUC (0.5 to 6 hrs) in C57BL/6 mouse serum assessed as GW501516 level at 9.14 umol/kg, ip by LC-MS/MS analysis; type: ADME, organism-based; set-up: dose 9.14 umol/kg, time upper 6 hr, time lower 0.5 hr, route intraperitoneal; details: in vivo
Outline: as §2

[18] = AUC (0.5 to 6 hrs) in C57BL/6 mouse serum assessed as 2-(4-(4-hydroxy-3-isopropyl-5-((4-nitrophenyl)ethynyl)-benzyl)-3,5-dimethylphenoxy)acetic acid level at 9.14 umol/kg, ip by LC-MS/MS analysis; type: ADME, organism-based; set-up: time 0.5-6 hr, dose 9.14 umol/kg, route intraperitoneal; details: in vivo
Outline: as §2

[19] = Brain to serum concentration ratio, Kp of the compound in C57BL/6 mouse assessed as 2-(4-(4-hydroxy-3-isopropyl-5-((4-nitrophenyl)ethynyl)-benzyl)-3,5-dimethylphenoxy)acetic acid level at 9.14 umol/kg, ip by LC-MS/MS analysis; type: ADME, organism-based
Outline: as §4

[20] = Prodrug conversion in C57BL/6 mouse brain assessed as 2-(4-(4-hydroxy-3-isopropyl-5-((4-nitrophenyl)ethynyl)-benzyl)-3,5-dimethylphenoxy)acetic acid level at 9.14 umol/kg, ip measured after 1 hr in presence of FAAH inhibitor PF-3845 by LC-MS/MS analysis; type: ADME, organism-based; details: in vivo
Outline: as §3

[21] = AUC (0.5 to 6 hrs) in C57BL/6 mouse brain assessed as 2-(4-(4-hydroxy-3-isopropyl-5-((4-nitrophenyl)ethynyl)-benzyl)-3,5-dimethylphenoxy)acetic acid level at 9.14 umol/kg, ip by LC-MS/MS analysis; type: ADME, organism-based; set-up: time upper 6 hr, time lower 0.5 hr, dose 9.14 umol/kg, route intraperitoneal; details: in vivo
Outline: as §2

AUC [1]: 38.5 ng·h/g | AUC [4]: 314.5 ng·h/g | Kp (in vivo): 0.12
SMILES: CC1(C)CCSc2ccc(C#Cc3ccc(C(=O)O)cn3)cc21 [TAZAROTENIC ACID]
Activity [2]: Toxic | Activity (Mus musculus [3]): inactive

AUC [1]: 228.2 ng·h/g | AUC [4]: 169.3 ng·h/g | Kp (in vivo): 1.35
SMILES: CC/C(=C(\c1ccc(O)cc1)c1ccc(/C=C/C(=O)O)cc1)c1ccccc1

AUC [5]: Bld | AUC [6]: 155.4 ng·h/g | Drug metabolism [7]: Metabolite_Notdetected
SMILES: CNC(=O)Cc1cccc(OCCCN(Cc2cccc(C(F)(F)F)c2Cl)CC(c2ccccc2)c2ccccc2)c1

AUC [4]: 5108 ng·h/g
SMILES: O=C(O)Cc1cc(I)c(Oc2ccc(O)c(I)c2)c(I)c1 [TIRATRICOL]

AUC [1]: 7.3 ng·h/g | AUC [4]: 2107 ng·h/g | Kp (in vivo): 0.004
SMILES: CCO[C@@H](Cc1ccc(OCCc2ccc(OS(C)(=O)=O)cc2)cc1)C(=O)O [TESAGLITAZAR]
Activity [8]: Toxic | Activity (Mus musculus [9]): inactive

AUC [10]: 374.1 ng·h/g | Kp [11]: 0.06 | AUC [12]: 21.9 ng·h/g | Drug metabolism [13]: Metabolite_Notdetected
SMILES: CCO[C@@H](Cc1ccc(OCCc2ccc(OS(C)(=O)=O)cc2)cc1)C(=O)NC
Activity [8]: Non-Toxic | Activity (Mus musculus [9]): Active

AUC [1]: 11.9 ng·h/g | AUC [4]: 756.9 ng·h/g | Kp (in vivo): 0.016
SMILES: Cc1cc(OCC(=O)O)cc(C)c1Cc1cc(C#Cc2ccc([N+](=O)[O-])cc2)c(O)c(C(C)C)c1

AUC [14]: 146.3 ng·h/g | Kp [15]: 0.054 | Drug metabolism [16]: Metabolite_Detected | AUC [17]: 2705 ng·h/g
SMILES: CNC(=O)COc1ccc(SCc2sc(-c3ccc(C(F)(F)F)cc3)nc2C)cc1C

AUC [18]: 49.5 ng·h/g | Kp [19]: 1.5 | Drug metabolism [20]: Metabolite_Notdetected | AUC [21]: 73.8 ng·h/g
SMILES: CNC(=O)COc1cc(C)c(Cc2cc(C#Cc3ccc([N+](=O)[O-])cc3)c(O)c(C(C)C)c2)c(C)c1
